PMI activator – activators of human PMI, primary screen, biochemical, fluorescence intensity, near-Km mannose 6-phosphate; purified human PMI, coupled resazurin fluorescence, 20 min; active compounds read high; 1 = vehicle control, 0 substrate-free wells; activation factor at 20 µM; 190,000 compounds, 0.005% hits;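 active = activation factor of 2 or more at 20 µM, relative to plate controls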
Target sequence (P34949 whole entry, looked up): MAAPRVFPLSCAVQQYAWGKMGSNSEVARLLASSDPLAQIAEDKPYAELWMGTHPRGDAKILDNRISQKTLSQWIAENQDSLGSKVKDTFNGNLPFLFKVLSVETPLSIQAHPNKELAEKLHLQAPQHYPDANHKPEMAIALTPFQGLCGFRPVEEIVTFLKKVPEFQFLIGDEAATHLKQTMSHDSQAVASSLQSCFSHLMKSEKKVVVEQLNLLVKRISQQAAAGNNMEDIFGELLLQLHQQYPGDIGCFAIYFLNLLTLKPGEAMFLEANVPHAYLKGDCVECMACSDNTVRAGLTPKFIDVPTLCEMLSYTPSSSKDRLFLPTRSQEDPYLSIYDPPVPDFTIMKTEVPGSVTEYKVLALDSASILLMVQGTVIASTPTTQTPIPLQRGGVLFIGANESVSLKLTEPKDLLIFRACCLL
PTEN del growth – growth suppression of PTEN-null HCT116, primary screen, cell-based, CellTiter-Glo | viability, % at 10 µM | AID 827, 2007 | 140,000 compounds, 1.2% hits | HCT116 PTEN-null viability, 60 h; active compounds read low;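 active = viability at or below a set limit, 4 SD under the median of all tested compounds, cut at about 3.7% in these data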;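 also: PTEN knockout HCT116 line with beta catenin targeted HCT116 as companion control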
HCT116 bCat-KO – primary screen for growth suppressors in beta-catenin knockout HCT116 cells (colon tumor, human); HCT116 beta-catenin knockout viability, CellTiter-Glo, 60 h; active compounds read low; viability, % at 10 µM; 140,000 compounds, 1.5% hits; AID 818, 2007;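 active = viability at or under a set limit, the compound median less 4 SD, cut at about 6% in these data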
Lmaj promast – Leishmania major promastigote growth inhibition, primary screen | Leishmania major promastigotes, resazurin fluorescence viability | AID 1063, 2008 | inhibition, % at 10 µM | 200,000 compounds, 9% hits; in the data active = inhibition above about 50%;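 also: promastigotes grown with compound for 44 hours at 28 °C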
PMI act hi M6P – human PMI activators, high substrate, primary screen, biochemical, fluorescence intensity, near-saturating mannose 6-phosphate; Mannose-6-phosphate isomerase (Homo sapiens), P34949; coupled PMI enzyme assay, resazurin fluorescence, 20 min; active compounds read high; 1 = untreated enzyme, 0 = substrate-free blank; activation factor at 20 µM; 190,000 compounds, 0.34% hits; AID 1216, 2008;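 active = activation factor of 2 or more at 20 µM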
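Test system: Human PMI in coupled enzyme assay | Input: 15 ng/mL PMI | Medium: HEPES-buffered pH 7.4 with magnesium and detergent | Compound: One concentration, 20 µM, in 1% DMSO | Incubation: Enzyme reaction with compound 20 min at room temperature | Detection: Diaphorase-driven resazurin-to-resorufin fluorescence, excitation 544, emission 590 nm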
Hits are given with their value; i = inactive; nt = no result shown. Only some compounds are listed: those with a hit (about 9.6% of all), similar ones and a draw of the others.

SMILES	PMI activator	PTEN del growth	HCT116 bCat-KO	Lmaj promast	PMI act hi M6P
Cc1ccc(CNC(=O)C2CCCN(S(=O)(=O)c3c(C)noc3C)C2)cc1 (configuration not stated)	i	i	i	i	i
CC(c1nccs1)N(C)C(=O)CCc1nnc(CCc2ccccc2)o1 (configuration not stated)	i	nt	nt	i	i
Cn1c(SCC(=O)NCc2ccc(F)cc2)nc2c([nH]c3ccccc32)c1=O	i	nt	nt	i	i
CCC(=O)N1CCc2cc(S(=O)(=O)NCCN3CCC(C)CC3)ccc21	i	i	i	54.5	i
O=C(Nc1ccccc1N1CCN(c2ccc(F)cc2)CC1)C12CC3CC(CC(C3)C1)C2	i	i	i	100	i
C/C(=N\Nc1cccc(Cl)c1)c1ccc(-n2ccnc2)cc1	i	i	i	i	2.6
Cc1ccc(S(=O)(=O)N2CCN(S(=O)(=O)N3CCCCCC3)CC2)cc1	i	nt	nt	i	i
COc1cc(OC)cc(C(=O)Nc2cccc(N3CCCC3)c2)c1	i	i	i	71.9	i
Cc1nc(N2CCC(C)CC2)c2c(C)c(C(=O)Nc3ccccc3C(F)(F)F)sc2n1	i	nt	nt	50.9	i
O=C(CCCCCNS(=O)(=O)c1ccc(Br)cc1)NCCN1CCOCC1	i	i	i	i	i
CC(=O)NC(NC(=S)Nc1ccc(N=Nc2ccccc2)cc1)C(Cl)(Cl)Cl (configuration not stated)	i	i	i	63.7	i
CC(=O)Nc1ccc(S(=O)(=O)Nc2ccc(C)c([N+](=O)[O-])c2)cc1	i	nt	nt	i	i
COc1cc(/C=N/NC(=O)c2ccc(F)cc2)ccc1OC(=O)c1ccco1	i	i	i	i	i
CCN(CC)Cc1cc(NC2=NS(=O)(=O)c3ccccc32)ccc1OC(=O)c1ccccc1	i	i	i	98.5	i
Cc1ccc(NC(=O)CNC(c2ccccc2)c2ccccc2)c(F)c1	i	i	i	71.2	i
BrC(=C\c1ccccc1)/C=N/N1CCN(c2ccccn2)CC1	i	i	i	i	i
O=C(O)c1cccc(CSc2n[nH]c(-c3ccc(Cl)cc3Cl)n2)c1	i	nt	nt	i	i
COc1cccc(CN2CCN(Cc3cccn3-c3cccnc3)CC2CCO)c1 (configuration not stated)	nt	nt	nt	i	nt
COc1ccc(S(=O)(=O)N2CCN(C3CCCCCCC3)CC2)cc1	i	i	i	72.9	i
Cc1sc(N)c(C(=O)c2ccccc2)c1C	i	nt	nt	i	i
CCC(CO)NCc1ccc(-c2ccccc2)cc1 (configuration not stated)	i	i	i	88.6	i
O=C(CN1CCN(c2ncccn2)CC1)N1CCN(C(c2ccccc2)c2ccccc2)CC1	nt	nt	nt	98	nt
CCc1ccccc1N/C(=N\S(=O)(=O)c1ccccc1)C(F)(F)F	i	i	i	i	i
Fc1ccc(-c2ccnc(=S)[nH]2)cc1	i	i	i	i	i
CCN1CCCC1CNS(=O)(=O)c1ccc(Cl)c(C(F)(F)F)c1 (configuration not stated)	i	nt	nt	81	i
SMILES	PMI activator	PTEN del growth	HCT116 bCat-KO	Lmaj promast	PMI act hi M6P
COC(=O)c1ccccc1NC(=S)N1CCC(N2CCCCC2)CC1	i	nt	nt	73	i
CC1=C(C(=O)c2ccccc2)C(c2cn(-c3ccccc3)nc2-c2ccc(Cl)cc2)NC(=S)N1 (configuration not stated)	i	i	i	100.2	i
Cc1ccc(S(=O)(=O)c2c(N)n(/N=C/c3ccco3)c3nc4ccccc4nc23)cc1	i	i	i	59	i
CCOc1ccc(CNC(=S)N/N=C/c2ccncc2)cc1	i	i	i	i	i
CCCOc1ccc(CNCCCOCC)cc1OC	i	nt	nt	69.8	i
CCCc1nc2oc3cc(OC)ccc3c(=O)c2c(=O)n1Cc1ccco1	i	i	i	i	i
COc1ccc2c(c1)CC/C(=C/c1ccncc1)C2=O	i	i	i	74.9	i
Fc1cccc(F)c1-n1c(CN2CCCCC2)csc1=S	i	nt	nt	56	i
O=c1oc2ccc3ccccc3c2cc1-c1nc2ccccc2o1	nt	nt	nt	99.7	nt
O=C(Nc1ccccn1)C(F)(F)C(F)(F)C(F)(F)C(F)(F)C(=O)Nc1ccccn1	i	i	i	69.8	i
c1ccc(Nc2nc(N3CCCC3)nc(N3CCCC3)n2)cc1	i	i	i	i	i
CCOc1ccc(/C=C2/C(=O)N(c3ccc(OC)cc3)C(=S)N2CC(=O)OC)cc1OCC	i	i	i	i	i
COc1ccc(-c2cc3ccccc3n2CC(O)CN2CCOCC2)cc1 (configuration not stated)	i	i	i	i	i
CCCc1sc(N/N=C/c2ccccn2)nc1-c1ccc(F)cc1	i	3.1	3.2	96	i
Cc1c(C)n(Cc2ccccc2)c2ccc(C(=O)OCCCN(C)C)cc12	i	nt	nt	100	i
Cc1c(CC=C(Cl)Cl)c(=O)[nH]c2c(C)cccc12	i	i	i	i	i
O=C(O)CSCc1cnn(-c2ccccc2)c1-n1cccc1	i	i	i	i	i
C=CCn1c(=O)c2ccccc2n2c(SCc3c(C(=O)OCC)oc4ccccc34)nnc12	i	nt	nt	nt	i
O=C(C[n+]1cccc(NC(=O)c2ccccc2)c1)c1ccc(NC(=O)c2ccccc2)cc1	i	i	i	71	i
CC(=O)c1ccc(OCC(O)CN2CCN(CC(O)COc3ccc(C(C)=O)cc3)CC2)cc1 (configuration not stated)	i	i	i	i	i
O=C(O)c1cc(N2N=C(C(F)(F)F)/C(=C/C=C/c3ccco3)C2=O)ccc1Cl	i	nt	nt	i	2.2
CC(NC(=O)CCc1nnc(CCCc2ccccc2)o1)c1ccccc1 (configuration not stated)	nt	nt	nt	76	nt
COc1ccc(-n2nnnc2SCC(=O)Nc2ccccc2N2CCOCC2)cc1	i	nt	nt	99	i
COC(=O)c1ccc(COC(=O)CCS(=O)(=O)c2ccc(C)cc2)cc1	i	nt	nt	i	i
COc1ccc(-c2nc(N)n[nH]2)cc1OC	i	i	i	i	i
SMILES	PMI activator	PTEN del growth	HCT116 bCat-KO	Lmaj promast	PMI act hi M6P
O=Cc1ccccc1OCCOc1ccc([N+](=O)[O-])cc1	i	nt	nt	52.0	i
COC(=O)c1cc(OC)c(OC)cc1NC(=S)N1CCN(C/C=C/c2ccccc2)CC1	i	i	i	99	i
COc1ccccc1NC(=O)Nc1ccncc1	i	nt	nt	97	i
OCCNCc1cc(Br)ccc1OCc1ccc(Cl)cc1Cl	i	i	4.7	100.6	i
CC(=O)Nc1ccc(C(=O)OCC(=O)N(Cc2ccccc2)C(C)(C)C)cc1	i	i	i	67	i
C/C(=N\N=C(/N)SC1CC(=O)N(c2ccc(Br)cc2)C1=O)c1cccs1 (configuration not stated)	i	i	i	100	i
O=S(=O)(c1ccccc1C(F)(F)F)N1CCN(S(=O)(=O)c2ccccc2C(F)(F)F)CC1	i	i	i	i	i

Screening data (PubChem BioAssay)
